High-throughput results deposited in PubChem BioAssay by several laboratories.
In the library only some 1.4% were active in any assay of this set; here they are far more common.
PG9 binder – binds the HIV-1 gp120 antibody PG9. TR-FRET gp120-PG9 antibody binding. inhibition, % at 6.7 µM. 0.43% of 360,000 active; in the data active means inhibition above about 8.5%
NR2E3 ag-1 – activates human NR2E3 receptor; Q9Y5X4; CHO-S Gal4-NCOR/VP16-NR2E3 two-hybrid, luciferase; inhibition of corepressor binding, % at 3.98 µM; 0.35% of 360,000 active; AID 602229;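 active means inhibition above the mean of all tested compounds plus 3 SD, cut at about 70% in these data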;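 further: higher means lower luciferase signal from less NR2E3 corepressor binding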
Target sequence (Q9Y5X4 whole entry, looked up, the tested form may be a part): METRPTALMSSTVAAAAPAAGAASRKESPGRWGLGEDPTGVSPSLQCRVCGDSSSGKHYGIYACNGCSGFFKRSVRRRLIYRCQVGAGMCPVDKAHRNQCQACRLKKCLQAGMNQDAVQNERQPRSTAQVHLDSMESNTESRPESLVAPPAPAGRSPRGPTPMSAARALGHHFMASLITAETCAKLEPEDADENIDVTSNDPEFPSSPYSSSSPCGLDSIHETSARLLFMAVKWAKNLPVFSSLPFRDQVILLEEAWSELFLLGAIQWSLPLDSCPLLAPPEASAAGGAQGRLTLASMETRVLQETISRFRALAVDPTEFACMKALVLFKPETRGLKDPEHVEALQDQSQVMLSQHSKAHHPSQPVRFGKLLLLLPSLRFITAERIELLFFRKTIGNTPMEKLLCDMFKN
Rev-erbA mod – modulates human Rev-erb alpha binding to DNA. Rev-erbα–FITC-DNA binding, fluorescence polarization, 90 min. activity, % at 10 µM. 0.79% of 370,000 active. AID 1259318. P20393;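 active means activity above about 14%, limit read from the data; passing the limit was not always enough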
NR2E3 ag-2 – activates human photoreceptor nuclear receptor NR2E3; GST-NR2E3/biotin-RetCOR TR-FRET, 1536-well; inhibition of corepressor binding, % at 4.78 µM; 0.12% of 320,000 active; AID 2300;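 active means percent inhibition above the cutoff of mean plus 3 SD of all tested compounds, set per screening campaign, cut at about 20% in these data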
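Assay system: NR2E3–RetCOR corepressor complex. Quantity: 1.35 nM GST-NR2E3. Buffer or medium: pH 7.5 Tris-based buffer. Reagent: biotinylated RetCOR corepressor at 7 nM final. Schedule: 5 h at 4 °C. Detection: TR-FRET, emission read at 617 and 671 nm. Replicates: one well per compound, singlicate testing.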
Rev-erbA confirm – confirmation of modulators of human Rev-erb alpha DNA binding; Rev-erb alpha FITC-DNA binding, fluorescence polarization, 90 min; AID 1259319; shares compounds with Rev-erbA mod; 61% of 3,000 active; activation, % at 25 µM;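 active means activation at or above a set limit, or at least 3 SD above the negative control mean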
RORg DNA counter – counter-screen for Rev-erb alpha modulators: RORgamma DNA binding | shares compounds with Rev-erbA mod | purified RORgamma protein-FITC-DNA binding, fluorescence polarization | IC50, µM | 8% of 910 active | AID 1259320;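 active means Compounds whose fitted half-maximal concentration for disrupting protein-DNA binding is below 10 micromolar; the record names Rev-erb in its text, so the target is in doubt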
Large screens that a line does not name were inactive (follow-up assays come after a bar, where shown).

COc1ccccc1NC(=O)COC(=O)c1c(NC(C)=O)sc(C)c1C	Rev-erbA mod 19 (no result: NR2E3 ag-2) | Rev-erbA confirm inactive
CC(=O)Nc1ccc(-c2ccnc(-c3ccc(NC(C)=O)cc3)n2)cc1	Rev-erbA mod 20.1 | Rev-erbA confirm inactive
CC1CCCN(c2ccc([N+](=O)[O-])s2)C1 (centres undefined)	Rev-erbA mod 31 (no result: NR2E3 ag-2) | Rev-erbA confirm inactive
COc1cc(-c2nn3c(COc4ccccc4)nnc3s2)cc(OC)c1OC	Rev-erbA mod 45 | Rev-erbA confirm 44 | RORg DNA counter inactive
COc1ccc(NS(=O)(=O)c2ccc(NC(C)=O)cc2)nn1	none
Cc1cccc(C)c1NC(=O)N1CCC(c2nc3ccccc3o2)CC1	none
Cc1ccc(N=Nc2c(O)ccc3n[nH]nc23)cc1	none (no result: NR2E3 ag-2)
Cc1ccc(-n2c(O)c(C=NCc3ccccn3)c3ccccc3c2=O)cc1C	none
COc1ccc(C2/C(=C(\O)c3ccc4c(c3)OCCO4)C(=O)C(=O)N2Cc2cccnc2)cc1 (centres undefined)	none
N#Cc1ccccc1N1CCN(C(=O)C2CCN(c3ncnc4c3sc3cccc(F)c34)CC2)CC1	Rev-erbA mod 49 (no result: PG9 binder, NR2E3 ag-1, NR2E3 ag-2) | Rev-erbA confirm 34 | RORg DNA counter inactive
CCOC(=O)Cn1c(=NC(=O)C(C)C)sc2c(C)cc(C)cc21	none
O=[N+]([O-])c1ccc(N2CCN(C(=S)Nc3ccc(F)cc3)CC2)cc1	none
N#Cc1c(-c2ccccc2)cc(C2CC2)nc1SCC(=O)c1cccs1	Rev-erbA mod 19 (no result: NR2E3 ag-2) | Rev-erbA confirm 30
Clc1nc2c(-c3ccccc3)nnn2c2ccccc12	Rev-erbA mod 83 | Rev-erbA confirm 68 | RORg DNA counter inactive
COc1ccc(C(=O)Nc2ccccc2-c2nnn(CC(N)=O)n2)cc1	Rev-erbA mod 96 (no result: NR2E3 ag-2) | Rev-erbA confirm 81 | RORg DNA counter inactive
CCOc1cc(C2C(C(=O)c3ccco3)=C(O)C(=O)N2CCc2ccccc2)ccc1O (centres undefined)	none
CC(C)C[C@H]1CNC(=S)N1CC1CCN(CCC23CC4CC(CC(C4)C2)C3)CC1	none (no result: NR2E3 ag-2)
Cc1cnn(-c2ccc3nnc(-c4ccc(Cl)cc4)n3n2)c1	Rev-erbA mod 22 | Rev-erbA confirm 27
CC(=O)Nc1sc(C)c(C)c1C(=O)OCC(=O)N(Cc1ccccc1)C(C)C	Rev-erbA mod 42 | Rev-erbA confirm 32 | RORg DNA counter inactive
COc1ccc(NC(=O)C2CCCN(S(=O)(=O)c3ccc4[nH]c(=O)ccc4c3)C2)cc1OC (centres undefined)	Rev-erbA mod 23 | Rev-erbA confirm inactive
Cc1ccc(C2CC(c3cccs3)=NN2C(=O)CSc2nc(=O)n3cc(C)ccc3n2)cc1 (centres undefined)	Rev-erbA mod 26.7 | Rev-erbA confirm 18.3
OCC[n+]1ccc(/C=C/c2c[nH]c3ccccc23)cc1	Rev-erbA mod 161 | Rev-erbA confirm 144 | RORg DNA counter inactive
Cc1ccc(NC2c3ccccc3C(=O)N2c2cccnc2)cc1 (centres undefined)	none
Cc1nn(-c2ccc(F)cc2)c2nc(N)c(C#N)c(-c3cccs3)c12	Rev-erbA mod 80.2 | Rev-erbA confirm 44.9
O=C(O)c1ccc(NC(=O)c2ccc(COc3ccccc3)o2)cc1	none (no result: NR2E3 ag-2)
CCCN(C(=O)c1ccco1)c1nnc(-c2ccncc2)s1	none
CCc1ccc([C@H]2[C@@H]3C(=O)C[C@@H]4C(=O)N(CC)C(=O)[C@@H]4[C@@H]3CN2S(=O)(=O)c2ccc(C)cc2)cc1	none (no result: NR2E3 ag-2)
O=C1c2cccc(O)c2C(=O)c2c(O)cccc21	none (no result: PG9 binder, NR2E3 ag-1)
CCN(c1ccc(NC(=O)CCc2nc3sc4c(c3c(=O)[nH]2)CCCC4)cc1)C(C)C	none
Cc1cc(C)nc(N2CCC(C(=O)Nc3ccc4c(c3)CCC4)CC2)n1	none
Cc1cc(C)nc(NS(=O)(=O)c2ccc(N/C=C/C(=O)c3ccc(Cl)c(Cl)c3)cc2)n1	Rev-erbA mod 31.9 | Rev-erbA confirm 19.1
CCOC(=O)c1c(-c2ccccc2)csc1NC(=O)c1cc(S(=O)(=O)N2CCOCC2)ccc1C	Rev-erbA mod 34 | Rev-erbA confirm 49 | RORg DNA counter inactive
C=CCn1c(SCC(=O)Nc2cc(C)on2)nc2sc3c(c2c1=O)CCCC3	none
CCc1sc2nc(SCC(=O)Nc3cc(C)on3)n(-c3cccc(OC)c3)c(=O)c2c1C	Rev-erbA mod 34 | Rev-erbA confirm 22
COCCN(C(=O)c1ccc(-c2ccc(Cl)cc2)o1)c1c(N)n(CC(C)C)c(=O)[nH]c1=O	none
O=C1CC(c2ccccc2)Cc2nc(N3CCc4ccccc43)ncc21 (centres undefined)	Rev-erbA mod 29.6 | Rev-erbA confirm 23.4
Cc1cc(NC(=O)CSc2ccc3nnc(-c4ccc(Cl)cc4)n3n2)no1	none
O=C(N=c1ccn(-c2nc3ccccc3nc2NS(=O)(=O)c2ccc(Cl)cc2)cc1)c1cccs1	Rev-erbA mod 91.2 | Rev-erbA confirm 33.5 | RORg DNA counter inactive
O=C(O)CSCC(=O)NC1CCSC1=O (centres undefined)	none (no result: PG9 binder, NR2E3 ag-1, NR2E3 ag-2)
CN(CC(=O)Nc1ccccc1C(F)(F)F)C(=O)C1CCN(C(=O)c2ccc(Cl)cc2)CC1	none
C=CCOc1cccc(C2C(C(=O)c3ccco3)=C(O)C(=O)N2Cc2ccncc2)c1 (centres undefined)	none
Cc1ccc(S(=O)(=O)N2CCC(C(=O)Nc3ccc4c(c3)OCO4)CC2)cc1	none
Cc1ccccc1Cn1ccc(NC(=O)c2cc3nc(-c4ccco4)cc(C(F)(F)F)n3n2)n1	none
Cc1nc(SCC(=O)NC2CCCC2)c2oc3ccccc3c2n1	Rev-erbA mod 35.2 (no result: NR2E3 ag-2) | Rev-erbA confirm 652.5 | RORg DNA counter inactive
COc1ccc(C(=O)Nc2cccc(-c3cnc4ccccc4n3)c2)cc1	Rev-erbA mod 25.6 | Rev-erbA confirm inactive
COc1cc(/C=C/c2noc(-c3ccccc3O)n2)cc(OC)c1OC	Rev-erbA mod 51 | Rev-erbA confirm 25
CCc1ccc(S(=O)(=O)/N=C2\C=C(Nc3cccc(C(=O)O)c3)C(=O)c3ccccc32)cc1	none
CCCCc1nc2sc3c(SCCN(C)C)ncnc3c2c2c1CCC2	Rev-erbA mod 31 | Rev-erbA confirm 47 | RORg DNA counter inactive
Cc1ccc(C)c(N2CCN(CCCNC(=O)Cn3cc4c(n3)CCCCC4)CC2)c1	none
C(=Cc1c[nH]c2ccccc12)c1nccc2ccccc12	Rev-erbA mod 25 (no result: NR2E3 ag-2) | Rev-erbA confirm 23
COc1cc(N=Nc2cccc(S(N)(=O)=O)c2)c2ccccc2c1N	Rev-erbA mod 35 | Rev-erbA confirm inactive
O=C(O)CCCC(=O)Nc1ccc(Oc2ncnc3cc(Cl)ccc23)nc1	none
Cc1cc(C(F)(F)F)n(-c2nc(C(=O)NN)cs2)n1	none
COc1ccccc1NC(=O)c1ccc(-n2cccn2)nc1	none
CCc1nnc(NC(=O)CSc2nc(-c3ccccc3)cc(-c3ccc(OC)cc3)c2C#N)s1	Rev-erbA mod 48 | Rev-erbA confirm 43
O=C(CSc1nnc2scc(-c3ccccc3)n12)Nc1nsc(-c2ccc(Cl)cc2)n1	Rev-erbA mod 30.8 | Rev-erbA confirm inactive
Cc1cc(C)c2nc(/N=C(\N)NC(=O)c3ccccc3)nc(C)c2c1	Rev-erbA mod 55.6 | Rev-erbA confirm inactive
CN(C)c1ccc(/C=N/NC(=O)CCc2c[nH]c3ccccc23)cc1	none
